Values after ≈ are worked out from the molar mass of the structure shown.
Columns and labels:
Staphylococcus aureus [1] = assay: Antimicrobial activity against Staphylococcus aureus MTCC 96 assessed as growth inhibition after 24 hrs by agar well diffusion method; assay type: functional; conditions: MTCC 96, 24 h
Bacillus subtilis [2] = assay: Antimicrobial activity against Bacillus subtilis MTCC 121 assessed as growth inhibition after 24 hrs by agar well diffusion method; assay type: functional; conditions: MTCC 121, 24 h
Staphylococcus aureus [3] = assay: Antimicrobial activity against Staphylococcus aureus MLS16 MTCC 2940 assessed as growth inhibition after 24 hrs by agar well diffusion method; assay type: functional; conditions: MLS16 MTCC 2940, 24 h
Micrococcus luteus [4] = assay: Antimicrobial activity against Micrococcus luteus MTCC 2470 assessed as growth inhibition after 24 hrs by agar well diffusion method; assay type: functional; conditions: MTCC 2470, 24 h
Raoultella planticola [5] = assay: Antimicrobial activity against Klebsiella planticola MTCC 530 assessed as growth inhibition after 24 hrs by agar well diffusion method; assay type: functional; conditions: MTCC 530, 24 h
Escherichia coli [6] = assay: Antimicrobial activity against Escherichia coli MTCC 739 assessed as growth inhibition after 24 hrs by agar well diffusion method; assay type: functional; conditions: MTCC 739, 24 h
Pseudomonas aeruginosa = assay: Antimicrobial activity against Pseudomonas aeruginosa MTCC 2453 assessed as growth inhibition after 24 hrs by agar well diffusion method; assay type: functional; conditions: MTCC 2453, 24 h
Candida albicans = assay: Antimicrobial activity against Candida albicans MTCC 3017 assessed as growth inhibition after 24 hrs by agar well diffusion method; assay type: functional; conditions: MTCC 3017, 24 h
Staphylococcus aureus [7] = assay: Bactericidal activity against Staphylococcus aureus MTCC 96 after 24 hrs by serial dilution method; assay type: functional; conditions: MTCC 96, 24 h
Bacillus subtilis [8] = assay: Bactericidal activity against Bacillus subtilis MTCC 121 after 24 hrs by serial dilution method; assay type: functional; conditions: MTCC 121, 24 h
Staphylococcus aureus [9] = assay: Bactericidal activity against Staphylococcus aureus MLS16 MTCC 2940 after 24 hrs by serial dilution method; assay type: functional; conditions: MLS16 MTCC 2940, 24 h
Micrococcus luteus [10] = assay: Bactericidal activity against Micrococcus luteus MTCC 2470 after 24 hrs by serial dilution method; assay type: functional; conditions: MTCC 2470, 24 h
Raoultella planticola [11] = assay: Bactericidal activity against Klebsiella planticola MTCC 530 after 24 hrs by serial dilution method; assay type: functional; conditions: MTCC 530, 24 h
Escherichia coli [12] = assay: Bactericidal activity against Escherichia coli MTCC 739 after 24 hrs by serial dilution method; assay type: functional; conditions: MTCC 739, 24 h
Staphylococcus aureus [13] = assay: Antibiofilm activity against Staphylococcus aureus MTCC 96 after 24 hrs by crystal violet staining based assay; assay type: functional, organism-based; conditions: MTCC 96, 24 h
In short: (§1)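 Biofilm inhibition tested for amine esters and esterquats. IC50 values (µg/mL) are the mean of three determinations, with ciprofloxacin as reference.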

Micrococcus luteus [14] = assay: Antibiofilm activity against Micrococcus luteus MTCC 2470 after 24 hrs by crystal violet staining based assay; assay type: functional, organism-based; conditions: MTCC 2470, 24 h; in short: as §1
Staphylococcus aureus [15] = assay: Antibiofilm activity against Staphylococcus aureus MLS16 MTCC 2940 after 24 hrs by crystal violet staining based assay; assay type: functional, organism-based; conditions: MLS16 MTCC 2940, 24 h; in short: as §1

SMILES | MIC (Staphylococcus aureus [1]) [µg/mL] | MIC (Bacillus subtilis [2]) [µg/mL] | MIC (Staphylococcus aureus [3]) [µg/mL] | MIC (Micrococcus luteus [4]) [µg/mL] | MIC (Raoultella planticola [5]) [µg/mL] | MIC (Escherichia coli [6]) [µg/mL] | MIC (Pseudomonas aeruginosa) [µg/mL] | MIC (Candida albicans) [µg/mL] | MBC (Staphylococcus aureus [7]) [µg/mL] | MBC (Bacillus subtilis [8]) [µg/mL] | MBC (Staphylococcus aureus [9]) [µg/mL] | MBC (Micrococcus luteus [10]) [µg/mL] | MBC (Raoultella planticola [11]) [µg/mL] | MBC (Escherichia coli [12]) [µg/mL] | IC50 (Staphylococcus aureus [13]) [µg/mL] | IC50 (Micrococcus luteus [14]) [µg/mL] | IC50 (Staphylococcus aureus [15]) [µg/mL]
CCCCCCCCCCCCNCCCCCCCCCCC(=O)OC | > 125 | > 125 | > 125 | > 125 | > 125 | > 125 | > 125 | > 125 | > 125 | > 125 | > 125 | > 125 | > 125 | > 125 |  |  | 
CCCCCCCCN(CCCCCCCC)CCCCCCCCCCC(=O)OC | 15.6 (≈ 35.5 µM) | > 125 | 62.5 (≈ 142 µM) | 31.2 (≈ 70.9 µM) | > 125 | > 125 | > 125 | > 125 | 31.2 (≈ 70.9 µM) | > 125 | > 125 | 62.5 (≈ 142 µM) | > 125 | > 125 | 14.5 (≈ 33 µM) | 17.2 (≈ 39.1 µM) | 
COC(=O)CCCCCCCCCCN(C1CCCCC1)C1CCCCC1 | 31.2 (≈ 82.2 µM) | 62.5 (≈ 165 µM) | 31.2 (≈ 82.2 µM) | 15.6 (≈ 41.1 µM) | > 125 | > 125 | > 125 | > 125 | 62.5 (≈ 165 µM) | > 125 | > 125 | 31.2 (≈ 82.2 µM) | > 125 | > 125 | 21.3 (≈ 56.1 µM) | 19.9 (≈ 52.4 µM) | 20.8 (≈ 54.8 µM)
